Molecular target: T1, Carboxypeptidase G2 (Pseudomonas aeruginosa (strain ATCC 15692 / DSM 22644 / CIP 104116 / JCM 14847 / LMG 12228 / 1C / PRS 101 / PAO1), UniProt Q9I056)
T1 sequence (Q9I056 whole entry): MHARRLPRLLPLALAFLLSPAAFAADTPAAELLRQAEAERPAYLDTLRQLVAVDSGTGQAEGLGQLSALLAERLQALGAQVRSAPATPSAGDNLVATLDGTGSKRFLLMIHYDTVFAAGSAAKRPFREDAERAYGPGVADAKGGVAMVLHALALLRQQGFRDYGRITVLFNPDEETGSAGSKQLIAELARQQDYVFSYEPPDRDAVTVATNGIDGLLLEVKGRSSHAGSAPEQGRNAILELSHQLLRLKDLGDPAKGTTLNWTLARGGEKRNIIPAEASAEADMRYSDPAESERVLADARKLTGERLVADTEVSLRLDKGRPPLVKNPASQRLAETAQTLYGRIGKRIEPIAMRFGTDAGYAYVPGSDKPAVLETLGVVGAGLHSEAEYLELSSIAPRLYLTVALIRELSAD
Assay: Inhibitory activity against bacterial carboxypeptidase G2 by Dixon plot assay
How it was run: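 Bacterial CPG2 (10 μL stock, 0.1 U) started with 990 μL methotrexate solutions at several concentrations plus inhibitor 0–3.0 μM, in 0.1 M Tris-HCl pH 7.3 with 0.1 mM ZnCl2, 37 °C. Initial rate of absorbance decrease at 320 nm (methotrexate ε 8300). Apparent Ki read from Dixon plot of 1/V against inhibitor concentration.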

Ki | SMILES
5800 nM | Nc1ccc(SC(=O)NC(CCC(=O)O)C(=O)O)cc1 (stereo unspecified) [2-(4-Amino-phenylsulfanylcarbonylamino)-pentanedioic acid]
300 nM | COc1ccc(SC(=O)N[C@H](CCC(=O)O)C(=O)O)cc1 [(R)-2-(4-Methoxy-phenylsulfanylcarbonylamino)-pentanedioic acid]
1070 nM | COc1cccc(SC(=O)NC(CCC(=O)O)C(=O)O)c1 (stereo unspecified) [2-(3-Methoxy-phenylsulfanylcarbonylamino)-pentanedioic acid]
1050 nM | Cc1ccc(SC(=O)NC(CCC(=O)O)C(=O)O)cc1 (stereo unspecified) [2-p-Tolylsulfanylcarbonylamino-pentanedioic acid]
165000 nM | O=C(O)CCC(NC(=O)Sc1cc[n+]([O-])cc1)C(=O)O (stereo unspecified) [2-(1-Oxy-pyridin-4-ylsulfanylcarbonylamino)-pentanedioic acid]
2500 nM | Nc1cccc(SC(=O)NC(CCC(=O)O)C(=O)O)c1 (stereo unspecified) [2-(3-Amino-phenylsulfanylcarbonylamino)-pentanedioic acid]

Reference: BindingDB's records for doi:10.1021/jm990004i (Imperial College, 1999)
